In PMC2781304 (Biochemistry, 2009):
Values joined by “and” are separate entries in the source; they are usually repeats but may differ in a detail not shown here. Identical values can stand only once. Like-named read-outs stand apart in the source and are kept apart here. Blank lines part the entries; values can stand above or below the substance they belong to. Where no end group is shown, it is not given here.

How the values were obtained:
[1] = ref 66; cited from earlier work
insulin receptor = details: cited from earlier work
rat liver cells = details: ref 20; cited from earlier work
deoxyglucose transport = details: ref 19; cited from earlier work
[2] = actual data were not shown; cited from earlier work
[3] = biological target: T1, human insulin receptor on IM9 cells (Homo sapiens, UniProt P06213); test: Association kinetics of 125I-labeled insulins on IM9 cells; format: binding; details: 125I-labeled ligand, 15 °C
T1 sequence (P06213 28-1370 isoform P06213-2 limits assumed): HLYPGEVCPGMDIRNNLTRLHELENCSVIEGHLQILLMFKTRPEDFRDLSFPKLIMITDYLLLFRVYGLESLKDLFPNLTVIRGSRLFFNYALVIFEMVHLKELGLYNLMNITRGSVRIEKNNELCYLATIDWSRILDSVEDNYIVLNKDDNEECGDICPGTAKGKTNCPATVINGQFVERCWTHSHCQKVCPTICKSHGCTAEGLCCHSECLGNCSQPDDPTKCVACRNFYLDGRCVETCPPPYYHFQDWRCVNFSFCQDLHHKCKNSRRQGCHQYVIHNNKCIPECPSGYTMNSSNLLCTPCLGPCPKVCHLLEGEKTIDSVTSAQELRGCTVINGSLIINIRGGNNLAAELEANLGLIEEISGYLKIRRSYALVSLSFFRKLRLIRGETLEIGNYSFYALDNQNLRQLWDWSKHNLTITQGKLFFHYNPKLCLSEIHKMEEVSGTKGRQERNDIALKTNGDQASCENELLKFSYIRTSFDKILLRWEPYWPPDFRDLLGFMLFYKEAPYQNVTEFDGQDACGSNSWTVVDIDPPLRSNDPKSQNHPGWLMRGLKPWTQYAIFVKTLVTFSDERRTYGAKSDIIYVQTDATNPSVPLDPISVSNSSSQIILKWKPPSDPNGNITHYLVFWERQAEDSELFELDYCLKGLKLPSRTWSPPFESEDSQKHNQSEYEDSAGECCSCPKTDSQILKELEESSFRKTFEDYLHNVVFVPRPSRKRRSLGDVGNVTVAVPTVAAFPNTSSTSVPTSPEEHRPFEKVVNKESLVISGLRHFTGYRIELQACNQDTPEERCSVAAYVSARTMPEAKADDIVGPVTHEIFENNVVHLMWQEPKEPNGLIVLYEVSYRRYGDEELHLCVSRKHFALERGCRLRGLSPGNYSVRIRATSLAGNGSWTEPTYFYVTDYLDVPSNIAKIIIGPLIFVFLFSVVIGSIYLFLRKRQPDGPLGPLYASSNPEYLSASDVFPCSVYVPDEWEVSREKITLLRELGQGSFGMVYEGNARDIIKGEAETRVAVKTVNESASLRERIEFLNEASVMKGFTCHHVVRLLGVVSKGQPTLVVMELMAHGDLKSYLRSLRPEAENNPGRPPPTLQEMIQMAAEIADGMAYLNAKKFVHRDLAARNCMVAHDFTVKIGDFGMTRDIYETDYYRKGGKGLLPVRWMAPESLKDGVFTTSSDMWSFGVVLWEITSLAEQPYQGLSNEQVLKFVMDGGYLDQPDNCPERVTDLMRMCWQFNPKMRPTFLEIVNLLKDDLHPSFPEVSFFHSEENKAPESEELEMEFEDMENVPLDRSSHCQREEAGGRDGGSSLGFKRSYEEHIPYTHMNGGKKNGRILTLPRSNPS
T1 sequence (P06213 763-1382 partner limits assumed): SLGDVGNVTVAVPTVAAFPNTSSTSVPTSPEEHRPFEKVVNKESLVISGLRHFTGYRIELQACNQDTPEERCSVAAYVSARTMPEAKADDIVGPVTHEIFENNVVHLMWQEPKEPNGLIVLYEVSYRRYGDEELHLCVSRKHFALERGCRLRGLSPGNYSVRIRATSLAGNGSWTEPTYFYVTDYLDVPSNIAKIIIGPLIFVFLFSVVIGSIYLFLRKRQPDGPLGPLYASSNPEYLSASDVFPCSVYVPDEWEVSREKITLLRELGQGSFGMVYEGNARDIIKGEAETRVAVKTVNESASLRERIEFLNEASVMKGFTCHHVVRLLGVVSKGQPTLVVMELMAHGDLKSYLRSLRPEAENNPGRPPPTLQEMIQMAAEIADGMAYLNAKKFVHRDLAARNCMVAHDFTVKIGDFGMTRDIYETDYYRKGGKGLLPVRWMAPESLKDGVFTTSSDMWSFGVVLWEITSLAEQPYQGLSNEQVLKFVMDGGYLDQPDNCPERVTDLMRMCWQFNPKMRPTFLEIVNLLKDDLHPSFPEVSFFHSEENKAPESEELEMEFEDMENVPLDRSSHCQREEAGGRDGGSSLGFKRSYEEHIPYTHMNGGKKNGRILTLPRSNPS

IM-9 cell receptors [4] = details: ref 19; cited from earlier work
rat fat pad = details: relative to that of bovine insulin; cited from earlier work
[5] = test system: NIH 3T3 fibroblasts overexpressing the wild-type human insulin receptor; test: [3H]thymidine incorporation; format: cell-based, mouse; details: for relative mitogenic potency over relative metabolic potency: thymidine incorporation versus lipogenesis in rat adipocytes
isolated rat adipocytes = details: ref 16-18; cited from earlier work
rat adipocytes = details: cited from earlier work
primary rat adipocytes = test: Insulin-stimulated lipogenesis; format: cell-based; details: for maximal lipogenesis: compared with human insulin; for metabolic potency relative to human insulin: lipogenesis in primary rat adipocytes
Procedure, shortened: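 Adipocytes from male Sprague-Dawley rat epididymal fat pads, collagenase-digested (1 mg/mL, 45 min, 37 °C) in KRH with 3.5% BSA, 0.2 uM adenosine and 2 mM glucose. […] Lipid-extracted label counted, background (tracer without hormone) subtracted. Triplicates, three experiments, four-parameter logistic fit for ED50.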

[6] = test system: soluble IR ectodomain (sIR); test: Homologous competition for soluble IR ectodomain, PEG precipitation; format: binding; details: 15 pM tracer, 16 h at 4 °C; % of human insulin
HepG2 cells = details: ref 31; cited from earlier work
IM-9 cell receptors [7] = details: cited from earlier work
soluble receptor = details: cited from earlier work
[8] = test system: receptors on the human placental membrane; details: ref 62; cited from earlier work
[9] = biological target: T1, human insulin receptor on IM9 cells; test: Dissociation kinetics of 125I-labeled insulins from IM9 cells; format: binding; details: prebound 6 h at 15 °C, 40-fold dilution

Substance: insulin Wakayama: insulin with a ValA3 to Leu mutation found in a diabetic patient
potency [1]: 0.2%

Substance: IleA10 with Ser: insulin with substitution of IleA10 with Ser as in IGF-I and IGF-II (literature) [reference compound]
loss of affinity (insulin receptor; ref 64): 5 fold

incubation time to reach apparent steady state of binding [3]: 4 h
mitogenic potency relative to human insulin ([5]; thymidine incorporation): 32%
relative mitogenic potency over relative metabolic potency [5]: 3.8
maximal stimulation ([5]; thymidine incorporation, difference not statistically significant): 75 % of that of human insulin
relative affinity for the purified soluble human receptor ectodomain [6]: 22%
Substance: hagfish insulin: insulin from the Atlantic hagfish (Myxine glutinosa), gift from S. Falkmer (Insulin B chain RTTGHLCGKDLVNALYIACGVRGFFYDPTKM; Insulin A chain GIVEQCCHKRCSIYDLENYCN; ends and bridges not checked; cysteine pairing not given here; UniProt P01342 27-57; P01342 95-115, looked up)
potency in rat liver cells (rat liver cells): 3%
biological activity for deoxyglucose transport (deoxyglucose transport): 5−10%
mitogenic:metabolic potency ratio [2]: 1.0
maximal acceleration of dissociation of 125I-labeled porcine insulin (IM-9 cell receptors [4]): same maximal acceleration
potency to accelerate the dissociation of 125I-labeled porcine insulin (IM-9 cell receptors [4]): 5 % of unlabeled porcine insulin
biological activity in rat fat pad (rat fat pad): 7%
affinity for isolated rat adipocytes, % of that of porcine insulin (isolated rat adipocytes): 23%
biological activity in stimulating lipogenesis in rat adipocytes (rat adipocytes; ref 16): 3.8%
biological activity in stimulating lipogenesis in rat adipocytes (rat adipocytes; ref 51): 4.6%
biological potency in stimulating lipogenesis (rat adipocytes; same cells, relative to porcine insulin): 3−5%
maximal lipogenesis (primary rat adipocytes): same maximal lipogenesis as human insulin
metabolic potency relative to human insulin (primary rat adipocytes): 8.4% and 8%

Substance: HisA8 human insulin: human insulin with the ThrA8 to His mutation (literature)
affinity relative to human insulin in HepG2 cells (HepG2 cells): 327%
affinity relative to human insulin in IM-9 lymphocytes (IM-9 cell receptors [7]; ref 47, 56): 300%

Substance: B17 to Val: human insulin with B17 substitution to Val (literature) [reference compound]
reduction of affinity, substitutions at B17 (soluble receptor; solubilized receptor): 2.5 fold

Substance: HisB10Asp: human insulin analogue, His to Asp at B10
enhancement of the affinity and activity of human insulin (insulin receptor; ref 31, 46): 3−5 fold

Substance: B21 to Ala: human insulin with mutation of B21 to Ala (literature)
decrease in the level of binding to receptors on the human placental membrane [8]: ~2 fold
affinity in IM-9 cells (IM-9 cell receptors [7]; ref 26): 226%

incubation time to reach apparent steady state of binding [3]: 6 h
dissociation of 125I-labeled ligand by dilution alone [9]: much slower
mitogenic potency relative to human insulin ([5]; thymidine incorporation): 54%
relative mitogenic potency over relative metabolic potency [5]: 5.8
Substance: lamprey insulin: insulin purified from the islet organ of the river lamprey L. fluviatilis (Insulin B chain SALTGAGGTHLCGSHLVEALYVVCGDRGFFYTPSKT; Insulin A chain GIVEQCCHRKCSIYDMENYCN; ends and bridges not checked; cysteine pairing not given here; UniProt P68988 1-36; P68988 37-57, looked up)
maximal response ([5]; thymidine incorporation, 10% FBS as maximal response): same maximal response as serum or human insulin
relative affinity for the soluble receptor based on IC50 (soluble receptor; ref 9): 130%
maximal lipogenesis (primary rat adipocytes): same maximal lipogenesis as human insulin
metabolic potency relative to human insulin (primary rat adipocytes): 9.4% and 9%
